STEP inh = blocks human striatal-enriched tyrosine phosphatase; P54829; recombinant STEP, OMFP fluorogenic substrate, fluorescence; inhibition, % at 20 µM; 360,000 compounds, 0.25% hits;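 active = inhibition at 20 µM, scaled per plate between control wells, above about 37%, limit read from the data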
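System: STEP phosphatase, cell-free reaction; Buffer or medium: Bis-Tris pH 6.0 buffer with DTT, detergent; Incubation: 20 min at room temperature, dark; Measured by: fluorescence, 480/540 nm.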
LMPTP inh = blocks human LMPTP phosphatase; P24666; 360,000 compounds, 0.22% hits; inhibition, % at 20 µM; recombinant LMPTP-A, OMFP fluorogenic substrate, fluorescence intensity;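 active = compounds that cut the enzyme signal by at least half of the control window in the single-dose screen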
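Test system – LMPTP-A enzyme · Amount – LMPTP-A at 0.625 nM final in the reaction · Buffer or medium – Bis-Tris pH 6.0, DTT, detergent · Reagent – OMFP 400 µM · Doses – single 20 µM dose · Schedule – reaction 50 min, room temperature, dark · Detection – fluorescence intensity of OMFP turnover product · Evaluation – percent inhibition versus substrate-only and uninhibited controls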
SUMO1-SIM PPI = SUMO1-SIM interaction modulation. P63165. SUMO1 binding to a labelled peptide, TR-FRET, 1 h. inhibition, % at 20 µM. 360,000 compounds, 0.33% hits; in the data active = inhibition above about 37%
GRK2 aptamer HTS = inhibitors of human GRK2 displacing RNA aptamer | 330,000 compounds, 0.59% hits | bead flow cytometry, FAM-aptamer displacement from GRK2 | inhibition of aptamer binding, % at 10 µM | AID 488847;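 active = inhibition of aptamer binding above 40%, roughly 3 SD of noise, on plates passing a quality check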;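 note: median bead fluorescence of bound FAM aptamer so fluorescent compounds give negative values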
DNMT1 inh = inhibitors of human DNMT1; P26358; DNMT1 molecular beacon, Hinp1I cleavage, fluorescence; inhibition (reported as % activation of signal), % at 10 µM; 360,000 compounds, 0.83% hits; AID 588458; in the data active = inhibition above about 50%
Target sequence (P26358 504-1616 limits assumed): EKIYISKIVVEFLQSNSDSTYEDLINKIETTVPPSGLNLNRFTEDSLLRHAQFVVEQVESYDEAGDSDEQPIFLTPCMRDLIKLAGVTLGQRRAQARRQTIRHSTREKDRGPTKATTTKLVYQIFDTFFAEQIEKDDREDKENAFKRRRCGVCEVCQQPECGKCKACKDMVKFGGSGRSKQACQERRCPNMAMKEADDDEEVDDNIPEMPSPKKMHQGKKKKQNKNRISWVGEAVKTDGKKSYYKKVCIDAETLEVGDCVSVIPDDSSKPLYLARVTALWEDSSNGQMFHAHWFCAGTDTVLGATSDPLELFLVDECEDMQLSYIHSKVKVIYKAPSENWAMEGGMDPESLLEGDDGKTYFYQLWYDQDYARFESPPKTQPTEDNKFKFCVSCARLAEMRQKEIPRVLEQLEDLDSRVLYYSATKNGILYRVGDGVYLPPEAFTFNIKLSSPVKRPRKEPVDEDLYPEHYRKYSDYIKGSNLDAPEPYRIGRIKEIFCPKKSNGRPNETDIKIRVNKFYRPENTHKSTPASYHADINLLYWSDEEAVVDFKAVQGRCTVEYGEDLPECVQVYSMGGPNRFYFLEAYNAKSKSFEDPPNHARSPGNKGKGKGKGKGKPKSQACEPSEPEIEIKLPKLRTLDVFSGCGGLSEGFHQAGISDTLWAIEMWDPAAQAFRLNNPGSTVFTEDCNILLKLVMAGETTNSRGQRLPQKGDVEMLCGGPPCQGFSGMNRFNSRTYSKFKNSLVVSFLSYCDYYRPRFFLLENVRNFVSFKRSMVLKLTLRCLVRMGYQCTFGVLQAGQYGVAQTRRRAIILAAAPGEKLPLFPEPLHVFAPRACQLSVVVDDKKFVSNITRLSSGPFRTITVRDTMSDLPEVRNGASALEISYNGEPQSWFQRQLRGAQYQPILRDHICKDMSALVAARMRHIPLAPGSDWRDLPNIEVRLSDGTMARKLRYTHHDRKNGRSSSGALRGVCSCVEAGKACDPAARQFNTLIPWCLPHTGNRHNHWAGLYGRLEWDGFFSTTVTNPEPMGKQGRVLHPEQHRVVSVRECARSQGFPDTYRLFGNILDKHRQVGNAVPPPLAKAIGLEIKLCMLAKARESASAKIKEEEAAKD
Scp-1 inhibitor = Scp-1 (human) phosphatase inhibition | inhibition, % at 20 µM | AID 493091 | Recombinant Scp1, phosphopeptide, malachite green phosphate absorbance | 340,000 compounds, 0.88% hits | Q9GZU7;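 active = inhibition above about 50% at 20 µM, limit read from the data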
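Incubation: 45 min enzyme reaction at room temperature / System: truncated SCP-1 phosphatase (76-261aa) / Reagent: Phospho 17-mer peptide substrate / Buffer or medium: Acidic Tris acetate buffer with magnesium and detergent / Signal: absorbance at 630 nm / Doses: one concentration, 20 µM, with 1.0% DMSO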
DNMT1 inh conf = confirmation of human DNMT1 inhibitors; DNMT1 molecular beacon HinP1I cleavage, fluorescence; shares compounds with DNMT1 inh; AID 602385; inhibition, % at 10 µM; 2,300 compounds, 8% hits;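 active = average inhibition of at least 30% in the single-concentration confirmation test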
DNMT1 interf = counter-screen for DNMT1 inhibitors: spectral interference. shares compounds with DNMT1 inh. DNMT1 molecular beacon spectral interference counterscreen, fluorescence 485/520. activation (fluorescence interference), % at 10 µM. 2,300 compounds, 1% hits;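 active = activation of at least 30% at 10 µM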;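 note: DNMT1 catalytic domain with a HinP1I cleavage step and a FAM/dabcyl DNA beacon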
Of the large screens only hits and unclear results are named; the others gave an inactive call (follow-up assays come after a bar, where shown). An excerpt weighted towards active compounds, which were near 2.2% of everything screened.

Cc1ccccc1-n1c(C)cc(/C=N/Nc2ccc([N+](=O)[O-])cn2)c1C	none
COc1ccc(C(O)c2ncc(-c3cccc4ccccc34)[nH]2)cc1F (stereo not drawn)	none (no result: GRK2 aptamer HTS, Scp-1 inhibitor)
CC1CCN(CCOCCOc2ccccc2-c2ccccc2)CC1	none
Cc1c(C(=O)OCC(=O)N2CC(=O)Nc3ccccc32)oc2ccc(Br)cc12	DNMT1 inh 51.2 | DNMT1 inh conf inactive | DNMT1 interf inactive
COc1cc(/C=C2/C(=O)NN(c3cccc(Cl)c3)C2=O)cc(OC)c1O	none
O=C(N/N=C/c1cc(Br)c(Br)o1)c1ccc2c(c1)OCCO2	DNMT1 inh 71.8, Scp-1 inhibitor 83.8 | DNMT1 inh conf inactive | DNMT1 interf inactive
Cc1ccc([N+](=O)[O-])cc1-c1ccc(/C=C(\C#N)c2[nH]nc(N)c2C#N)o1	LMPTP inh 71.4, SUMO1-SIM PPI 58.4, DNMT1 inh 83.9 | DNMT1 inh conf inactive | DNMT1 interf inactive
C#CCOCCOCCOCCNc1nc(N2CCN(C(=O)CCCCCCCCCCNC(=O)[C@H]([C@@H](C)CC)n3cc(CCCCN=C(N)N)nn3)CC2)nc(N2CCN(C(=O)CCCCCCCCCCNC(=O)[C@H]([C@@H](C)CC)n3cc(CCCCN=C(N)N)nn3)CC2)n1	none (no result: STEP inh, LMPTP inh, SUMO1-SIM PPI, DNMT1 inh, Scp-1 inhibitor)
CC(C)C(Cl)=NOC(=O)Nc1ccc(S(N)(=O)=O)cc1	none (no result: GRK2 aptamer HTS)
Cc1ccc(S(=O)(=O)N2CCCC2CNC(=O)C(=O)NCc2ccc3c(c2)OCO3)cc1 (stereo not drawn)	none (no result: GRK2 aptamer HTS, Scp-1 inhibitor)
COc1ccc(NC(=O)NC2(C(=O)N3CCOCC3)CCCCC2)cc1	DNMT1 inh 54 | DNMT1 inh conf inactive | DNMT1 interf inactive
N#Cc1c(N)c(C#N)c(-c2ccc(O)cc2)c2c1CCCC2	none
CCOC(=O)CSc1nsc(SCC(=O)OCC)c1C#N	DNMT1 inh 76 | DNMT1 inh conf inactive | DNMT1 interf inactive
CCNc1ccc(Br)cc(C(=O)/C=C/c2ccccc2Cl)c1=O	DNMT1 inh 76.9 | DNMT1 inh conf inactive | DNMT1 interf inactive
S=c1[nH]nc(-c2n[nH]c3c2CCC3)n1/N=C/C=C/c1ccco1	DNMT1 inh 51 | DNMT1 inh conf inactive | DNMT1 interf inactive
O=C(CCCN1C(=O)/C(=C/c2ccco2)SC1=S)Nc1ccccc1C(=O)O	STEP inh 47.6, SUMO1-SIM PPI 75.4, DNMT1 inh 85.9, Scp-1 inhibitor 69.2 | DNMT1 inh conf inactive | DNMT1 interf inactive
O=C(C[C@H]1C[C@@H]2c3cc(NC(=O)c4cccnc4)ccc3O[C@@H]2[C@H](CO)O1)NCc1ccncc1	none (no result: GRK2 aptamer HTS, Scp-1 inhibitor)
Cc1ccc(C(=O)OC(C)C(=O)NC2CCCCC2C)s1 (stereo not drawn)	DNMT1 inh 83 | DNMT1 inh conf inactive | DNMT1 interf inactive
C=CC(=O)Nc1cccc(Oc2ccnc(Nc3ccc(N4CCN(C)CC4)cc3)n2)c1	none (no result: GRK2 aptamer HTS)
C=CCn1c(=O)c(C(=O)NC(C)c2ccccc2)c(O)c2ccccc21 (stereo not drawn)	DNMT1 inh 84 | DNMT1 inh conf inactive | DNMT1 interf inactive
CCn1c(SCC(=O)N2CCc3ccccc3C2)nc2c1c(=O)n(C)c(=O)n2C	none
Cc1cc(C)n2nc3ccccc3c2n1	none
CC(=O)c1c(C)n(C)c2ccc(OC(=O)c3ccco3)cc12	none
CCCCCn1c(N)c(-c2nc3ccccc3o2)c2c([N+](=O)[O-])nn(CC)c(=O)c21	LMPTP inh 56, DNMT1 inh 95, Scp-1 inhibitor 102 | DNMT1 inh conf inactive | DNMT1 interf inactive
CC1(C(=O)NS(=O)(=O)c2cccc(Cl)c2)CCN1C(=O)c1ccccc1CCc1ccccc1 (stereo not drawn)	none (no result: GRK2 aptamer HTS, Scp-1 inhibitor)
Cc1ccc(OCC(=O)Nc2ccc(N3CCCC3)cc2)cc1C	DNMT1 inh 67 | DNMT1 inh conf inactive | DNMT1 interf inactive
Cc1ccc(SCc2ccc(C(=O)Nc3nccs3)o2)cc1	none
Cc1ccc(S(=O)(=O)N(CC(=O)N/N=C/c2cccc(Cl)c2)c2cccc3cccnc23)cc1	DNMT1 inh 53 | DNMT1 inh conf inactive | DNMT1 interf inactive
CCC1CCCCN1CCCNC(=O)Cn1ncc2c([nH]c3ccc(C)cc32)c1=O (stereo not drawn)	none
NC(=O)CC(NC(=O)Cc1ccc(Br)cc1)c1ccc(N2CCC(Cc3ccccc3)CC2)c([N+](=O)[O-])c1 (stereo not drawn)	DNMT1 inh 87 | DNMT1 inh conf inactive | DNMT1 interf inactive
COc1ccc(-c2nc(-c3ccc(NC(=O)c4ccc(Br)o4)cc3)no2)cc1OC	none
COc1ccc2oc(=O)c(C(=O)NCc3ccccc3)cc2c1	DNMT1 inh 51 | DNMT1 inh conf inactive | DNMT1 interf inactive
CC(C)NC(=S)NN(c1ccccc1)c1ccccc1	DNMT1 inh 108 | DNMT1 inh conf inactive | DNMT1 interf inactive
N#CCSc1nnc(-c2ccc(F)cc2)n1N	DNMT1 inh 92 | DNMT1 inh conf inactive | DNMT1 interf inactive
C[C@@H](C(=O)Nc1nccs1)N1C(=O)C2CC=CCC2C1=O (stereo partly drawn)	DNMT1 inh 60 | DNMT1 inh conf inactive | DNMT1 interf inactive
O=C(CCNS(=O)(=O)c1ccccc1C(F)(F)F)N1CCCCCCC1	DNMT1 inh 52 | DNMT1 inh conf inactive | DNMT1 interf inactive
C[C@H](CO)N1C[C@H](C)[C@@H](CN(C)C(=O)NC2CCCCC2)Oc2ccc(NC(=O)Cc3ccccc3)cc2C1=O	none
O=C(CSc1nnc(SCc2ccccc2)s1)N/N=C/C=C\c1ccco1	DNMT1 inh 88, Scp-1 inhibitor 82 | DNMT1 inh conf inactive | DNMT1 interf inactive
CCCCN1C(=O)C(CC(=O)NCCN2CCOCC2)CC(C(=O)N(CC)CC)=C1C (stereo not drawn)	none (no result: GRK2 aptamer HTS, Scp-1 inhibitor)
CCCCN1C(=O)C(=O)NC[C@@H]1CCCCN	none
COc1cccc(C(O)c2nc(-c3ccc(F)c(Cl)c3)cs2)c1 (stereo not drawn)	none (no result: GRK2 aptamer HTS, Scp-1 inhibitor)
COc1ccc2nc(C)cc(SCC(=O)N/N=C/c3cccc4ccccc34)c2c1	DNMT1 inh 53 | DNMT1 inh conf inactive | DNMT1 interf inactive
Cc1ccc(C)c(C(O)c2ncc(-c3cccc(C(F)(F)F)c3)[nH]2)c1 (stereo not drawn)	none (no result: GRK2 aptamer HTS, Scp-1 inhibitor)
CC(C)C(=O)N1CCCC1(C)C(=O)Nc1ccccc1 (stereo not drawn)	none (no result: GRK2 aptamer HTS, Scp-1 inhibitor)
Cc1cccc(OCC(=O)Nc2cccc(-c3nnc(-c4ccccc4)o3)c2)c1C	DNMT1 inh 57 | DNMT1 inh conf inactive | DNMT1 interf inactive
NC(Cc1ccc(C(F)(F)F)cc1)c1csc(NC(=O)Nc2ccccc2Oc2ccccc2)n1 (stereo not drawn)	none (no result: GRK2 aptamer HTS, Scp-1 inhibitor)
CC(C)NC(=O)c1cc(C2CCCCN2C(=O)c2ccc(C#N)cc2)on1 (stereo not drawn)	none (no result: GRK2 aptamer HTS, Scp-1 inhibitor)
